Reference: ChEMBL document CHEMBL2062453, “Lead optimization through VLAK protocol: new annelated pyrrolo-pyrimidine derivatives as antitumor agents” (2012)

How the values were obtained:
Format in all cases: functional
[1] = system: 786-0; assay: Cytotoxicity against human 786-0 cells assessed as cell growth at 10 uM after 48 hrs by SRB assay relative to control; settings: 786-0, 48 h, read-out: Activity
In short: (§1)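 NCI primary screen of about 60 human tumour lines. Cells inoculated and preincubated, then a single test concentration added and cultures incubated 48 h. Result given as percent growth (G%) of treated versus untreated control cells.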

[2] = system: Malme-3M; assay: Cytotoxicity against human MALME-3M cells assessed as cell growth at 10 uM after 48 hrs by SRB assay relative to control; settings: read-out: Activity; in short: as §1
[3] = system: OVCAR-4; assay: Cytotoxicity against human OVCAR4 cells assessed as cell growth at 10 uM after 48 hrs by SRB assay relative to control; settings: OVCAR-4, 48 h, read-out: Activity
[4] = system: ACHN; assay: Cytotoxicity against human ACHN cells assessed as cell growth at 10 uM after 48 hrs by SRB assay relative to control; settings: read-out: Activity; in short: as §1
[5] = system: NCI-H226; assay: Cytotoxicity against human NCI-H226 cells assessed as cell growth at 10 uM after 48 hrs by SRB assay relative to control; settings: NCI-H226, 48 h, read-out: Activity
[6] = system: CCRF-CEM; assay: Cytotoxicity against human CCRF-CEM cells assessed as cell growth at 10 uM after 48 hrs by SRB assay relative to control; settings: read-out: Activity; in short: as §1
[7] = system: MDA-MB-468; assay: Cytotoxicity against human MDA-MB-468 cells assessed as cell growth at 10 uM after 48 hrs by SRB assay relative to control; settings: MDA-MB-468, 48 h, read-out: Activity
[8] = system: COLO 205; assay: Cytotoxicity against human COLO205 cells assessed as cell growth at 10 uM after 48 hrs by SRB assay relative to control; settings: COLO 205, 48 h, read-out: Activity; in short: as §1
[9] = system: NCI/ADR-RES; assay: Cytotoxicity against human NCI/ADR-RES cells assessed as cell growth at 10 uM after 48 hrs by SRB assay relative to control; settings: read-out: Activity
[10] = system: KM12; assay: Cytotoxicity against human KM12 cells assessed as cell growth at 10 uM after 48 hrs by SRB assay relative to control; settings: KM12, 48 h, read-out: Activity; in short: as §1
[11] = system: A549; assay: Cytotoxicity against human A549 cells assessed as cell growth at 10 uM after 48 hrs by SRB assay relative to control; settings: A549, 48 h, read-out: Activity; in short: as §1
[12] = system: SR; assay: Cytotoxicity against human SR cells assessed as cell growth at 10 uM after 48 hrs by SRB assay relative to control; settings: read-out: Activity
In short: (§2)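 NCI single-dose primary screen across about 60 human tumour lines. Each line was inoculated and preincubated on microtiter plates, then exposed to one concentration of agent for 48 h. Growth is reported as percent growth (G%) of treated cells versus untreated control cells.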

[13] = system: M14; assay: Cytotoxicity against human M14 cells assessed as cell growth at 10 uM after 48 hrs by SRB assay relative to control; settings: M14, 48 h, read-out: Activity; in short: as §1
[14] = system: EKVX; assay: Cytotoxicity against human EKVX cells assessed as cell growth at 10 uM after 48 hrs by SRB assay relative to control; settings: read-out: Activity; in short: as §1
[15] = system: NCI-H460; assay: Cytotoxicity against human NCI-H460 cells assessed as cell growth at 10 uM after 48 hrs by SRB assay relative to control; settings: NCI-H460, 48 h, read-out: Activity
[16] = system: SNB-75; assay: Cytotoxicity against human SNB75 cells assessed as cell growth at 10 uM after 48 hrs by SRB assay relative to control; settings: SNB-75, 48 h, read-out: Activity
[17] = system: HOP-92; assay: Cytotoxicity against human HOP92 cells assessed as cell growth at 10 uM after 48 hrs by SRB assay relative to control; settings: HOP-92, 48 h, read-out: Activity; in short: as §1
[18] = system: UO-31; assay: Cytotoxicity against human UO31 cells assessed as cell growth at 10 uM after 48 hrs by SRB assay relative to control; settings: UO-31, 48 h, read-out: Activity; in short: as §2
[19] = system: SF-295; assay: Cytotoxicity against human SF295 cells assessed as cell growth at 10 uM after 48 hrs by SRB assay relative to control; settings: SF-295, 48 h, read-out: Activity
[20] = system: NCI-H23; assay: Cytotoxicity against human NCI-H23 cells assessed as cell growth at 10 uM after 48 hrs by SRB assay relative to control; settings: NCI-H23, 48 h, read-out: Activity
[21] = system: OVCAR-5; assay: Cytotoxicity against human OVCAR5 cells assessed as cell growth at 10 uM after 48 hrs by SRB assay relative to control; settings: OVCAR-5, 48 h, read-out: Activity
[22] = system: K562; assay: Cytotoxicity against human K562 cells assessed as cell growth at 10 uM after 48 hrs by SRB assay relative to control; settings: K562, 48 h, read-out: Activity; in short: as §1
[23] = system: UACC-257; assay: Cytotoxicity against human UACC257 cells assessed as cell growth at 10 uM after 48 hrs by SRB assay relative to control; settings: UACC-257, 48 h, read-out: Activity; in short: as §2
[24] = system: SK-MEL-5; assay: Cytotoxicity against human SK-MEL-5 cells assessed as cell growth at 10 uM after 48 hrs by SRB assay relative to control; settings: SK-MEL-5, 48 h, read-out: Activity
[25] = system: HCT-15; assay: Cytotoxicity against human HCT15 cells assessed as cell growth at 10 uM after 48 hrs by SRB assay relative to control; settings: HCT-15, 48 h, read-out: Activity; in short: as §1
[26] = system: T47D; assay: Cytotoxicity against human T47D cells assessed as cell growth at 10 uM after 48 hrs by SRB assay relative to control; settings: read-out: Activity; in short: as §2
[27] = system: DU-145; assay: Cytotoxicity against human DU145 cells assessed as cell growth at 10 uM after 48 hrs by SRB assay relative to control; settings: DU-145, 48 h, read-out: Activity; in short: as §1
[28] = system: LOX IMVI; assay: Cytotoxicity against human LOXIMVI cells assessed as cell growth at 10 uM after 48 hrs by SRB assay relative to control; settings: read-out: Activity; in short: as §1
[29] = system: U-251; assay: Cytotoxicity against human U251 cells assessed as cell growth at 10 uM after 48 hrs by SRB assay relative to control; settings: U-251, 48 h, read-out: Activity; in short: as §2
[30] = system: PC-3; assay: Cytotoxicity against human PC3 cells assessed as cell growth at 10 uM after 48 hrs by SRB assay relative to control; settings: PC-3, 48 h, read-out: Activity
[31] = system: MCF7; assay: Cytotoxicity against human MCF7 cells assessed as cell growth at 10 uM after 48 hrs by SRB assay relative to control; settings: MCF7, 48 h, read-out: Activity; in short: as §1
[32] = system: IGROV-1; assay: Cytotoxicity against human IGROV1 cells assessed as cell growth at 10 uM after 48 hrs by SRB assay relative to control; settings: IGROV-1, 48 h, read-out: Activity; in short: as §1
[33] = system: RXF 393; assay: Cytotoxicity against human RXF393 cells assessed as cell growth at 10 uM after 48 hrs by SRB assay relative to control; settings: RXF 393, 48 h, read-out: Activity
[34] = system: SF-539; assay: Cytotoxicity against human SF539 cells assessed as cell growth at 10 uM after 48 hrs by SRB assay relative to control; settings: SF-539, 48 h, read-out: Activity

`CCOC(=O)CCCn1c2c(c(C)c1-c1ccccc1)C1=NC(=O)CN1C(SC)=N2` was tested. Which growth at 10 µM [1] did it give?
Its growth at 10 µM is 100%.

And the growth at 10 µM [2]?
Its growth at 10 µM is 116%.

What about the growth at 10 µM [3] of the same compound?
Its growth at 10 µM is 94%.

And the growth at 10 µM [4]?
The growth at 10 µM was 112%.

What about the growth at 10 µM [5] of the same compound?
The growth at 10 µM was 110%.

What about the growth at 10 µM [6] of the same compound?
Its growth at 10 µM is 71%.

And the growth at 10 µM [7]?
The growth at 10 µM was 87%.

And the growth at 10 µM [8]?
The growth at 10 µM was 129%.

What about the growth at 10 µM [9] of the same compound?
Its growth at 10 µM is 95%.

What about the growth at 10 µM [10] of the same compound?
Its growth at 10 µM is 96%.

What about the growth at 10 µM [11] of the same compound?
Its growth at 10 µM is 108%.

What about the growth at 10 µM [12] of the same compound?
The growth at 10 µM was 94%.

What about the growth at 10 µM [13] of the same compound?
Its growth at 10 µM is 107%.

What about the growth at 10 µM [14] of the same compound?
The growth at 10 µM was 97%.

And the growth at 10 µM [15]?
The growth at 10 µM was 94%.

And the growth at 10 µM [16]?
The growth at 10 µM was 80%.

What about the growth at 10 µM [17] of the same compound?
The growth at 10 µM was 80%.

And the growth at 10 µM [18]?
The growth at 10 µM was 85%.

And the growth at 10 µM [19]?
The growth at 10 µM was 98%.

What about the growth at 10 µM [20] of the same compound?
Its growth at 10 µM is 110%.

And the growth at 10 µM [21]?
Its growth at 10 µM is 111%.

And the growth at 10 µM [22]?
The growth at 10 µM was 90%.

And the growth at 10 µM [23]?
The growth at 10 µM was 113%.

What about the growth at 10 µM [24] of the same compound?
Its growth at 10 µM is 78%.

What about the growth at 10 µM [25] of the same compound?
Its growth at 10 µM is 114%.

What about the growth at 10 µM [26] of the same compound?
Its growth at 10 µM is 88%.

What about the growth at 10 µM [27] of the same compound?
The growth at 10 µM was 109%.

And the growth at 10 µM [28]?
The growth at 10 µM was 93%.

And the growth at 10 µM [29]?
Its growth at 10 µM is 102%.

What about the growth at 10 µM [30] of the same compound?
The growth at 10 µM was 93%.

What about the growth at 10 µM [31] of the same compound?
The growth at 10 µM was 84%.

And the growth at 10 µM [32]?
The growth at 10 µM was 105%.

And the growth at 10 µM [33]?
The growth at 10 µM was 108%.

And the growth at 10 µM [34]?
Its growth at 10 µM is 84%.
